Experimental data from ChEMBL document CHEMBL4196108, “5-Aroylindoles Act as Selective Histone Deacetylase 6 Inhibitors Ameliorating Alzheimer's Disease Phenotypes” (J Med Chem, 2018).
Calls of active or inactive are those of the source. The rule behind the calls is not given here.

How the values were obtained:
[1] = Drug uptake in Sprague-Dawley rat brain at 50 mg/kg, po after 3 hrs by HPLC-MS/MS analysis; format: ADME, organism-based; details: read-out: Drug uptake
[2] = target: T1, Protein deacetylase HDAC6 (Homo sapiens) (UniProt Q9UBN7); experiment: Inhibition of HDAC6 in human SH-SY5Y cells transfected with pCAX FLAG APP and pRK5-EGFP-Tau P301L plasmids assessed as inhibition of Tau P301L mutant phosphorylation at Ser404 residue at 1 uM after 24 hrs by Western blot analysis; format: cell-based
T1 sequence (whole entry): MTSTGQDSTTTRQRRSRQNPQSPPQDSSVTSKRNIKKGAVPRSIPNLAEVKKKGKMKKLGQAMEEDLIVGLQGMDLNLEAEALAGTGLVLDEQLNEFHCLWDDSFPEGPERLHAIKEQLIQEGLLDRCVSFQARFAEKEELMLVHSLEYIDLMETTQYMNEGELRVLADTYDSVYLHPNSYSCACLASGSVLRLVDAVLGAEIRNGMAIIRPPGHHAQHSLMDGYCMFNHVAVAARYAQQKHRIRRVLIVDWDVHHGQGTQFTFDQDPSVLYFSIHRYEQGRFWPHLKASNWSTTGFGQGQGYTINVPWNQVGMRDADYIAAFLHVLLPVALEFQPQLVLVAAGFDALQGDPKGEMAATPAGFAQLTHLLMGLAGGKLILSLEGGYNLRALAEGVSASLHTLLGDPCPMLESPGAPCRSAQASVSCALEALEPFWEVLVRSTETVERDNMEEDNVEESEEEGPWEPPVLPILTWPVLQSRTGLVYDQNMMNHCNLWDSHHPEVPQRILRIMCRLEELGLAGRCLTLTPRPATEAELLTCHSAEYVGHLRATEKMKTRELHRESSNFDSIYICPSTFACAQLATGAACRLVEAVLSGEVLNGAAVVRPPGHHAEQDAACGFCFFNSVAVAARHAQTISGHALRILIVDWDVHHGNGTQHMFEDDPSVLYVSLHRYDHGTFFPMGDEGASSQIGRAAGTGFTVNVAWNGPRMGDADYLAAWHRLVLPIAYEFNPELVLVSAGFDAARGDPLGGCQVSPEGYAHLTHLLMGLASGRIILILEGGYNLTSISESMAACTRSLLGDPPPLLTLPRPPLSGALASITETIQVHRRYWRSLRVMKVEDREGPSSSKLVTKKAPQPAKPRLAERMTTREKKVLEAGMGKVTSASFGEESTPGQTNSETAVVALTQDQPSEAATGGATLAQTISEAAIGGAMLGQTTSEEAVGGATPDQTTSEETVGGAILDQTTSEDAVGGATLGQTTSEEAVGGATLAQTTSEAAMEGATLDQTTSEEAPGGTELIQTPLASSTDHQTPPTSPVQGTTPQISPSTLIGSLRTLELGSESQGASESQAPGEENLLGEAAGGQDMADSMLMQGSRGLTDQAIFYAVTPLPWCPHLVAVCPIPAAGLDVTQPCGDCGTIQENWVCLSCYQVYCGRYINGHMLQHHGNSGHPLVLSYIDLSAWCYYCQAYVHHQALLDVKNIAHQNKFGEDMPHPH
Procedure, shortened: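 SH-SY5Y or Neuro-2a cells cotransfected 24 h with pCAX APP695 and pRK5-EGFP-Tau P301L, then treated 24 h at 1 µM. 20 µg lysate protein immunoblotted for APP and phospho-tau Ser396/Ser404. Mean ± STD of three independent experiments; Student's t-test.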

[3] = target: T1, Protein deacetylase HDAC6 (Homo sapiens); experiment: Inhibition of HDAC6 binding to HSP90 in human SH-SY5Y cells transfected with pCAX FLAG APP and pRK5-EGFP-Tau P301L plasmids at 1 uM after 24 hrs by coimmunoprecipitation analysis; format: cell-based
Procedure, shortened: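 SH-SY5Y and Neuro-2a cells cotransfected 24 h with APP695/Tau P301L plasmids, treated 24 h at 1 µM (ACY-1215 reference). 30 µg lysate immunoprecipitated overnight at 4 °C with anti-HDAC6 or anti-acetyl-lysine antibodies plus protein A/G beads, run on 8% SDS-PAGE, probed for Hsp90; Hsp70 by immunoblot. Three independent experiments.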

COc1ccc(C(=O)c2ccc3c(ccn3Cc3ccc(C(=O)NO)cc3)c2)cc1
concentration at 3 h [1]: 6.3 ng/g
inhibition [2]: Active
inhibition [3]: Active
